# Results published in ChEMBL document CHEMBL1146085, “Nanomolar inhibitors of the peptidyl prolyl cis/trans isomerase Pin1 from combinatorial peptide libraries” (J Med Chem, 2006).
# Where a SMILES comes first, the peptide text is derived from it. [ ]: non-standard residue; d: D form. The star is where a group is joined. dalloThr(PO3H2) = C[C@@H](OP(=O)(O)O)[C@@H](N)C(=O)O; alloThr(PO3H2) = C[C@H](OP(=O)(O)O)[C@H](N)C(=O)O; Biotin = O=C1N[C@H]2[C@H](CS[C@H]2CCCCC(=O)*)N1; Phe(4-tBu) = CC(C)(C)c1ccc(C[C@H](N)C(=O)O)cc1; Bip = N[C@@H](Cc1ccc(-c2ccccc2)cc1)C(=O)O; pT = C[C@@H](OP(=O)(O)O)[C@H](N)C(=O)O; 2Nal = N[C@@H](Cc1ccc2ccccc2c1)C(=O)O; Bta = N[C@@H](Cc1csc2ccccc12)C(=O)O; Tic = O=C(O)[C@@H]1Cc2ccccc2CN1; 2Thi = N[C@@H](Cc1cccs1)C(=O)O; Cha = N[C@@H](CC1CCCCC1)C(=O)O; Tle = CC(C)(C)[C@H](N)C(=O)O; Pip = O=C(O)[C@@H]1CCCCN1; NMeA = CN[C@@H](C)C(=O)O
# Tests used:
# [1] = target: T1, Peptidyl-prolyl cis-trans isomerase NIMA-interacting 1 (Homo sapiens, UniProt Q13526); assay: Inhibition of human Pin1 PPIase Activity by protease free PPIase assay
# In short: (§1)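 Protease-free PPIase assay using Abz-Ala-Glu-Pro-Phe-NH-Np as substrate in 35 mM HEPES, pH 7.8, at 10 °C. Ki derived from concentration-dependent measurement of remaining Pin1 activity.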
# HeLa [2] = assay: Stability in HeLa cells after 5 hrs incubation; type: ADME, cell-based; settings: human
# In short: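 Peptide incubated 5 h in whole HeLa cell lysate without phosphatase or protease inhibitors. Biotin-conjugated species pulled down on streptavidin Sepharose and analysed by mass spectrometry. Separately, 5 µM peptide analysed by capillary electrophoresis in 50 mM sodium phosphate, pH 7.0, detected at 220 nm, against a reference sample in buffer alone.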
# [3] = target: T1, Peptidyl-prolyl cis-trans isomerase NIMA-interacting 1; assay: Residual PPIase activity of human GST-Pin1
# [4] = system: Peptidyl-prolyl cis-trans isomerase NIMA-interacting 1 (Homo sapiens), Q13526 [K63A]; assay: Residual PPIase activity of human GST-Pin1 K63A
# [5] = system: Peptidyl-prolyl cis-trans isomerase NIMA-interacting 1 (Homo sapiens), Q13526 [S67E]; assay: Residual PPIase activity of human GST-Pin1 S67E
# [6] = target: T1, Peptidyl-prolyl cis-trans isomerase NIMA-interacting 1; assay: Residual PPIase activity of human GST-Pin1 R68
# [7] = target: T1, Peptidyl-prolyl cis-trans isomerase NIMA-interacting 1; assay: Residual PPIase activity of human GST-Pin1 69A
# [8] = system: Peptidyl-prolyl cis-trans isomerase NIMA-interacting 1 (Homo sapiens), Q13526 [C113A]; assay: Residual PPIase activity of human GST-Pin1 C113A
# [9] = system: Peptidyl-prolyl cis-trans isomerase NIMA-interacting 1 (Homo sapiens), Q13526 [S16E]; assay: Residual PPIase activity of human GST-Pin1 S16E by protease free PPIase assay; in short: as §1
# [10] = system: Peptidyl-prolyl cis-trans isomerase NIMA-interacting 1 (Homo sapiens), Q13526 [H59A]; assay: Residual PPIase activity of human GST-Pin1 H59A
# [11] = system: Peptidyl-prolyl cis-trans isomerase NIMA-interacting 1 (Homo sapiens), Q13526 [S154F]; assay: Residual PPIase activity of human GST-Pin1 S154F
# [12] = target: Peptidyl-prolyl cis-trans isomerase NIMA-interacting 4 (Homo sapiens) (UniProt Q9Y237); assay: Inhibition of Par14 at 500 uM
# Chain of Peptidyl-prolyl cis-trans isomerase NIMA-interacting 4 (Homo sapiens) (Q9Y237 whole entry): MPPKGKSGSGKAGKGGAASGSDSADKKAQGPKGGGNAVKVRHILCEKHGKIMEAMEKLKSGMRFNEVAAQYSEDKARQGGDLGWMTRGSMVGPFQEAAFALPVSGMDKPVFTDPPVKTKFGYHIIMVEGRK
# [13] = target: Peptidyl-prolyl cis-trans isomerase FKBP1A (Homo sapiens) (UniProt P62942); assay: Inhibition of FKBP12 at 500 uM
# Chain of Peptidyl-prolyl cis-trans isomerase FKBP1A (Homo sapiens) (P62942 whole entry): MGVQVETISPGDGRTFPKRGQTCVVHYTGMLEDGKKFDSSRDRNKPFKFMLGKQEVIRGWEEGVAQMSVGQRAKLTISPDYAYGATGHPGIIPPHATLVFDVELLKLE
# [14] = target: Peptidyl-prolyl cis-trans isomerase A (Homo sapiens) (UniProt P62937); assay: Inhibition of Cyp18 at 500 uM
# Chain of Peptidyl-prolyl cis-trans isomerase A (Homo sapiens) (P62937 whole entry, looked up): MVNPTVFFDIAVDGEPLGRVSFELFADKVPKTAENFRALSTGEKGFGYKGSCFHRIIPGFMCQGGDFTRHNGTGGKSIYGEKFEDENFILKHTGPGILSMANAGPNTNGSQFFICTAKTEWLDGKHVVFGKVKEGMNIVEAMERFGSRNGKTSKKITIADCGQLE
# [15] = target: Mitogen-activated protein kinase 1 (Homo sapiens) (UniProt P28482); assay: Inhibition of ERK2 at 500 uM
# Chain of Mitogen-activated protein kinase 1 (Homo sapiens) (P28482 whole entry): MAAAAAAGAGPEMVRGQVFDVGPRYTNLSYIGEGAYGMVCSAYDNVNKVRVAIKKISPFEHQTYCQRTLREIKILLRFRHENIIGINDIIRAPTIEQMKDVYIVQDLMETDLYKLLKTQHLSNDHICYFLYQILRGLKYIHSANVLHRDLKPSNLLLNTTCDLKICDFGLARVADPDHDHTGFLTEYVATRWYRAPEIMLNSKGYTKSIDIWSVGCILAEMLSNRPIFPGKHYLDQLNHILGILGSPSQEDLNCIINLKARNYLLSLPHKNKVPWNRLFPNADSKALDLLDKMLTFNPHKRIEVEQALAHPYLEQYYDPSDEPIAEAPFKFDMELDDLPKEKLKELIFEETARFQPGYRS
# [16] = target: cAMP-dependent protein kinase (PKA) (Homo sapiens) (UniProt P22694+P17612+P22612); assay: Inhibition of PKA at 500 uM; type: protein assay
# [17] = target: Protein kinase C (PKC) (Homo sapiens) (UniProt O94806+P41743+P17252+P05129+Q05655+P05771+Q05513+Q02156+P24723+Q15139+Q04759); assay: Inhibition of PKC at 500 uM; type: protein assay
# [18] = Inhibition of PP2A at 500 uM
# [19] = target: Serine/threonine protein phosphatase PP2B-alpha catalytic subunit (Homo sapiens) (UniProt P16298); assay: Inhibition of PP2B at 500 uM
# [20] = Inhibition of PP1 at 500 uM
# HeLa [21] = assay: Cell cycle arrest in HeLa cells by accumulation at G2/M phase; type: functional, cell-based; settings: Homo sapiens
# In short: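 HeLa cells loaded with inhibitor or its nonphosphorylated derivative by electroporation at varying concentrations, then cultured 3 days at 37 °C. DNA content measured by flow cytometry to give cell cycle phase fractions. Intracellular inhibitor level measured after cell lysis and centrifugation by reverse-phase HPLC of the supernatant against a standard curve.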
compound,measurement,setting,value
CC(=O)N[C@@H](CCCCNC(=O)CCCC[C@@H]1SC[C@@H]2NC(=O)N[C@@H]21)C(=O)N[C@@H](C)C(=O)N[C@@H](C)C(=O)N[C@@H](Cc1csc2ccccc12)C(=O)N[C@H](C(=O)N1CCC[C@H]1C(=O)N[C@@H](CC1CCCCC1)C(=O)N[C@@H](CCC(N)=O)C(N)=O)[C@@H](C)OP(=O)(O)O (Ac-K(Biotin)AA[Bta][pT]P[Cha]Q-NH2),IC50,[1],> 50 µM
CC(=O)N[C@@H](CCCCNC(=O)CCCC[C@@H]1SC[C@@H]2NC(=O)N[C@@H]21)C(=O)N[C@@H](C)C(=O)N[C@@H](C)C(=O)N[C@@H](Cc1ccc(-c2ccccc2)cc1)C(=O)N[C@H](C(=O)N1CCC[C@H]1C(=O)N[C@@H](Cc1ccc2ccccc2c1)C(=O)N[C@@H](CCC(N)=O)C(N)=O)[C@H](C)OP(=O)(O)O (Ac-K(Biotin)AA[Bip][alloThr(PO3H2)]P[2Nal]Q-NH2),IC50,[1],18 µM
same,Ki,[1],0.0048 µM
CC(=O)N[C@@H](CCCCNC(=O)CCCC[C@@H]1SC[C@@H]2NC(=O)N[C@@H]21)C(=O)N[C@@H](C)C(=O)N[C@@H](C)C(=O)N[C@@H](Cc1ccc(C(C)(C)C)cc1)C(=O)N[C@H](C(=O)N1Cc2ccccc2C[C@H]1C(=O)N[C@@H](Cc1csc2ccccc12)C(=O)N[C@@H](CCC(N)=O)C(N)=O)[C@H](C)OP(=O)(O)O (Ac-K(Biotin)AA[Phe(4-tBu)][alloThr(PO3H2)][Tic][Bta]Q-NH2),IC50,[1],8 µM
CC(=O)N[C@@H](Cc1csc2ccccc12)C(=O)N[C@H](C(=O)N1CCCC[C@@H]1C(=O)N[C@@H](Cc1ccc2ccccc2c1)C(=O)N[C@@H](CCC(N)=O)C(N)=O)[C@@H](C)OP(=O)(O)O,Ki,[1],0.258 µM
CC(=O)N[C@@H](CCCCNC(=O)CCCC[C@@H]1SC[C@@H]2NC(=O)N[C@@H]21)C(=O)N[C@@H](C)C(=O)N[C@@H](C)C(=O)N[C@@H](Cc1ccccc1)C(=O)N[C@H](C(=O)N(C)[C@@H](C)C(=O)N[C@@H](Cc1csc2ccccc12)C(=O)N[C@@H](CCC(N)=O)C(N)=O)[C@H](C)OP(=O)(O)O (Ac-K(Biotin)AAF[alloThr(PO3H2)][NMeA][Bta]Q-NH2),IC50,[1],20 µM
CC(=O)N[C@@H](Cc1ccccc1)C(=O)N[C@H](C(=O)N1CCCC[C@@H]1C(=O)N[C@@H](Cc1ccc2ccccc2c1)C(=O)N[C@@H](CCC(N)=O)C(N)=O)[C@H](C)OP(=O)(O)O,Ki,[1],0.547 µM
CC(=O)N[C@@H](Cc1ccccc1)C(=O)N[C@@H](C(=O)N1CCCC[C@H]1C(=O)N[C@@H](Cc1ccc2ccccc2c1)C(=O)N[C@@H](CCC(N)=O)C(N)=O)[C@H](C)OP(=O)(O)O,Activity,HeLa [2],Stable
CC(=O)N[C@@H](CCCCNC(=O)CCCC[C@@H]1SC[C@@H]2NC(=O)N[C@@H]21)C(=O)N[C@@H](C)C(=O)N[C@@H](C)C(=O)N[C@@H](Cc1csc2ccccc12)C(=O)N[C@H](C(=O)N1CCCC[C@H]1C(=O)N[C@@H](Cc1ccc2ccccc2c1)C(=O)N[C@@H](CCC(N)=O)C(N)=O)[C@H](C)OP(=O)(O)O (Ac-K(Biotin)AA[Bta][alloThr(PO3H2)][Pip][2Nal]Q-NH2),IC50,[1],0.21 µM
same,Ki,[1],0.183 µM
same,Activity,[3],100%
same,Activity,[4],0.2%
same,Activity,[5],0.3%
same,Activity,[6],0.4%
same,Activity,[7],0.4%
same,Activity,[8],6%
same,Activity,[9],100%
same,Activity,[10],5.7%
same,Activity,[11],35%
CC(=O)N[C@@H](CCCCNC(=O)CCCC[C@@H]1SC[C@@H]2NC(=O)N[C@@H]21)C(=O)N[C@@H](C)C(=O)N[C@@H](C)C(=O)N[C@@H](Cc1ccc2ccccc2c1)C(=O)N[C@H](C(=O)N1CCC[C@H]1C(=O)N[C@H](C(=O)N[C@@H](CCC(N)=O)C(N)=O)C(C)(C)C)[C@H](C)OP(=O)(O)O (Ac-K(Biotin)AA[2Nal][alloThr(PO3H2)]P[Tle]Q-NH2),IC50,[1],> 50 µM
CC(=O)N[C@@H](CCCCNC(=O)CCCC[C@@H]1SC[C@@H]2NC(=O)N[C@@H]21)C(=O)N[C@@H](C)C(=O)N[C@@H](C)C(=O)N[C@@H](Cc1csc2ccccc12)C(=O)N[C@H](C(=O)N1CCC[C@H]1C(=O)N[C@@H](Cc1ccc2ccccc2c1)C(=O)N[C@@H](CCC(N)=O)C(N)=O)[C@H](C)OP(=O)(O)O (Ac-K(Biotin)AA[Bta][alloThr(PO3H2)]P[2Nal]Q-NH2),IC50,[1],20 µM
CC(=O)N[C@@H](CCCCNC(=O)CCCC[C@@H]1SC[C@@H]2NC(=O)N[C@@H]21)C(=O)N[C@@H](C)C(=O)N[C@@H](C)C(=O)N[C@@H](Cc1cccs1)C(=O)N[C@H](C(=O)N(C)[C@@H](C)C(=O)N[C@@H](Cc1ccc2ccccc2c1)C(=O)N[C@@H](CCC(N)=O)C(N)=O)[C@H](C)OP(=O)(O)O (Ac-K(Biotin)AA[2Thi][alloThr(PO3H2)][NMeA][2Nal]Q-NH2),IC50,[1],15 µM
CC(=O)N[C@@H](CCCCNC(=O)CCCC[C@@H]1SC[C@@H]2NC(=O)N[C@@H]21)C(=O)N[C@@H](C)C(=O)N[C@@H](C)C(=O)N[C@@H](CC1CCCCC1)C(=O)N[C@H](C(=O)N1Cc2ccccc2C[C@H]1C(=O)N[C@@H](Cc1ccc2ccccc2c1)C(=O)N[C@@H](CCC(N)=O)C(N)=O)[C@H](C)OP(=O)(O)O (Ac-K(Biotin)AA[Cha][alloThr(PO3H2)][Tic][2Nal]Q-NH2),IC50,[1],25 µM
CC(=O)N[C@@H](CCCCNC(=O)CCCC[C@@H]1SC[C@@H]2NC(=O)N[C@@H]21)C(=O)N[C@@H](C)C(=O)N[C@@H](C)C(=O)N[C@@H](Cc1ccc(-c2ccccc2)cc1)C(=O)N[C@H](C(=O)N1CCC[C@H]1C(=O)N[C@@H](Cc1csc2ccccc12)C(=O)N[C@@H](CCC(N)=O)C(N)=O)[C@H](C)OP(=O)(O)O (Ac-K(Biotin)AA[Bip][alloThr(PO3H2)]P[Bta]Q-NH2),IC50,[1],15 µM
CC(=O)N[C@@H](CCCCNC(=O)CCCC[C@@H]1SC[C@@H]2NC(=O)N[C@@H]21)C(=O)N[C@@H](C)C(=O)N[C@@H](C)C(=O)N[C@@H](Cc1ccc2ccccc2c1)C(=O)N[C@H](C(=O)N1CCC[C@H]1C(=O)N[C@@H](CC1CCCCC1)C(=O)N[C@@H](CCC(N)=O)C(N)=O)[C@H](C)OP(=O)(O)O (Ac-K(Biotin)AA[2Nal][alloThr(PO3H2)]P[Cha]Q-NH2),IC50,[1],> 50 µM
CC(=O)N[C@@H](Cc1ccccc1)C(=O)N[C@@H](C(=O)N1CCCC[C@@H]1C(=O)N[C@@H](Cc1ccc2ccccc2c1)C(=O)N[C@@H](CCC(N)=O)C(N)=O)[C@H](C)OP(=O)(O)O,inhibition,[12],< 10%
same,inhibition,[13],< 10%
same,inhibition,[14],< 10%
same,inhibition,[15],< 10%
same,inhibition,[16],< 10%
same,inhibition,[17],< 10%
same,inhibition,[18],< 10%
same,inhibition,[19],< 10%
same,inhibition,[20],< 10%
same,Activity,HeLa [21],Dose-dependent effect
CC(=O)N[C@@H](CCCCNC(=O)CCCC[C@@H]1SC[C@@H]2NC(=O)N[C@@H]21)C(=O)N[C@@H](C)C(=O)N[C@@H](C)C(=O)N[C@@H](Cc1csc2ccccc12)C(=O)N[C@@H](C(=O)N1CCCC[C@H]1C(=O)N[C@@H](Cc1ccc2ccccc2c1)C(=O)N[C@@H](CCC(N)=O)C(N)=O)[C@@H](C)OP(=O)(O)O (Ac-K(Biotin)AA[Bta][dalloThr(PO3H2)][Pip][2Nal]Q-NH2),Ki,[1],0.0012 µM
same,inhibition,[12],< 10%
same,inhibition,[13],< 10%
same,inhibition,[14],< 10%
same,inhibition,[15],< 10%
same,inhibition,[16],< 10%
same,inhibition,[17],< 10%
same,inhibition,[18],< 10%
same,inhibition,[19],< 10%
same,inhibition,[20],< 10%
CC(=O)N[C@@H](CCCCNC(=O)CCCC[C@@H]1SC[C@@H]2NC(=O)N[C@@H]21)C(=O)N[C@@H](C)C(=O)N[C@@H](C)C(=O)N[C@@H](CC1CCCCC1)C(=O)N[C@H](C(=O)N(C)[C@@H](C)C(=O)N[C@@H](Cc1ccc2ccccc2c1)C(=O)N[C@@H](CCC(N)=O)C(N)=O)[C@H](C)OP(=O)(O)O (Ac-K(Biotin)AA[Cha][alloThr(PO3H2)][NMeA][2Nal]Q-NH2),IC50,[1],7 µM
